This note sets out measurements from ChEMBL document CHEMBL3779876, “Synthesis and biological evaluation of novel 2,3-dihydrochromeno[3,4-d]imidazol-4(1H)-one derivatives as potent anticancer cell proliferation and migration agents” (Eur J Med Chem, 2016).

As usually defined, the IC50 is the concentration that inhibits the measured activity by half.

Bounds are passed on as bounds.

Test [1] is described as follows: Growth inhibition of human U87MG cells assessed as cell viability after 72 hrs by MTT assay. The class given is functional, cell-based, U-87MG ATCC. To be noted: U-87 MG. An outline of the steps:
(§1)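 Cells were grown in DMEM or RPMI with 10% FBS and 1% penicillin/streptomycin at 37 °C, 5% CO2. They were seeded at 2000–3000 cells, rested 24 h, then exposed to a range of concentrations for 72 h. MTT (5 mg/mL stock) was added for 2–4 h at 37 °C and formazan dissolved in DMSO. A570 was read and IC50 calculated; triplicate wells, three separate experiments.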
Background: Tetrazolium dyes change colour on reduction, which living cells bring about.

A short description of test [2]: Growth inhibition of human HCT116 cells assessed as cell viability after 72 hrs by MTT assay. It is filed as functional, cell-based. To be noted: HCT-116, 72 h. An outline of the steps:
as §1

Test [3] in a line: Growth inhibition of human PC3 cells assessed as cell viability after 72 hrs by MTT assay. It is filed as functional, cell-based. The settings on record: PC-3, 72 h. The gist of the method:
as §1

For the molecule `N#CCc1ccc(-n2c(=O)[nH]c3c(=O)oc4ccc(-c5cccc(NS(=O)(=O)c6ccc(F)cc6)c5)cc4c32)cc1`, the IC50 in test [1], in test [2] and in test [3] was over 40 µM each time.
`Cc1ccccc1-n1c(=O)[nH]c2c(=O)oc3ccc(-c4ccncc4)cc3c21`: the IC50 in test [1], in test [2] and in test [3] was over 40 µM each time.
With `Cc1ccccc1-n1c(=O)[nH]c2c(=O)oc3ccc(-c4cccnc4)cc3c21`, the concentration for half-maximal inhibition (IC50) in test [1], in test [2] and in test [3] was over 40 µM each time.
As to `CC(C)(C#N)c1ccc(-n2c(=O)[nH]c3c(=O)oc4ccc(-c5ccncc5)cc4c32)cc1`, the IC50 in test [1] is 28.6 µM; in test [3], 29 µM.
On to `Cc1ccccc1-c1ccc2oc(=O)c3[nH]c(=O)n(-c4ccccc4)c3c2c1`, for which the half-maximal inhibitory concentration (IC50) in test [1] was over 40 µM.
For the molecule `O=c1oc2ccc(-c3cnc4ccccc4c3)cc2c2c1[nH]c(=O)n2-c1ccccc1`, the IC50 came out at 35.6 µM in test [1], 31.5 µM in test [2] and 34 µM in test [3].
On to `Cc1ccccc1-c1ccc2oc(=O)c3[nH]c(=O)n(-c4ccc(CC#N)cc4)c3c2c1`, for which the IC50 in test [1], in test [2] and in test [3] was over 40 µM in each case.
Take `N#CCc1ccc(-n2c(=O)[nH]c3c(=O)oc4ccc(-c5cccnc5)cc4c32)cc1`: the concentration for half-maximal inhibition (IC50) in test [1] was over 40 µM; in test [2] it was 29.4 µM; in test [3] it was over 40 µM.
For the molecule `CS(=O)(=O)c1ccc(-c2ccc3oc(=O)c4[nH]c(=O)n(-c5ccc(CC#N)cc5)c4c3c2)cc1`, the values for the IC50 in test [1] and in test [3] were 39.7 µM and 29.6 µM, respectively.
Consider `N#CCc1ccc(-n2c(=O)[nH]c3c(=O)oc4ccc(-c5cnc6ccccc6c5)cc4c32)cc1`, for which the figures for the concentration for half-maximal inhibition (IC50) in test [1], in test [2] and in test [3] were 34.9 µM, 28.4 µM and 30.2 µM, respectively.
The like results for `N#CCc1ccc(-n2c(=O)[nH]c3c(=O)oc4ccc(-c5ccccc5)cc4c32)cc1` were, in that order, 31.4 µM, over 40 µM and 35.3 µM.
The corresponding values for `COc1ccc(-n2c(=O)[nH]c3c(=O)oc4ccc(-c5cccnc5)cc4c32)cc1` are over 40 µM, over 40 µM and over 40 µM.
Consider `O=c1oc2ccc(-c3ccc(O)cc3)cc2c2c1[nH]c(=O)n2-c1ccccc1`, for which, in test [1], the IC50 is over 40 µM.
Consider `N#CCc1ccc(-n2c(=O)[nH]c3c(=O)oc4ccc(-c5ccc(O)cc5)cc4c32)cc1`, for which the half-maximal inhibitory concentration (IC50) came to 29.6 µM in test [1], 30.1 µM in test [2] and 30.6 µM in test [3].
For `O=c1oc2ccc(-c3ccncc3)cc2c2c1[nH]c(=O)n2-c1ccccc1`, the concentration for half-maximal inhibition (IC50) in test [1] stood at 38.7 µM.
Turning to `O=c1oc2ccc(-c3cccc(NS(=O)(=O)c4ccc(F)cc4)c3)cc2c2c1[nH]c(=O)n2-c1ccccc1`, the IC50 in test [1], in test [2] and in test [3] was over 40 µM in each case.
Regarding `N#CCc1ccc(-n2c(=O)[nH]c3c(=O)oc4ccc(-c5cccc(N)c5)cc4c32)cc1`, the IC50 in test [1] is over 40 µM; in test [3], 36.5 µM.
In the case of `COc1ccc(-n2c(=O)[nH]c3c(=O)oc4ccc(-c5ccncc5)cc4c32)cc1`, the IC50 in test [1], in test [2] and in test [3] was over 40 µM each time.
Regarding `Nc1cccc(-c2ccc3oc(=O)c4[nH]c(=O)n(-c5ccccc5)c4c3c2)c1`, the IC50 in test [1] and in test [3] was over 40 µM throughout.
Turning to `N#CCc1ccc(-n2c(=O)[nH]c3c(=O)oc4ccc(-c5ccncc5)cc4c32)cc1`, the IC50 stood at 36.4 µM in test [1], 37.2 µM in test [2] and 37.1 µM in test [3].
The corresponding values for `CC(C)(C#N)c1ccc(-n2c(=O)[nH]c3c(=O)oc4ccc(-c5cnc6ccccc6c5)cc4c32)cc1` are 33.4 µM, 20.4 µM and 19.8 µM.
The corresponding values for `COc1ccc(-n2c(=O)[nH]c3c(=O)oc4ccc(-c5cnc6ccccc6c5)cc4c32)cc1` are over 40 µM, over 40 µM and over 40 µM.
On to `CC(C)(C#N)c1ccc(-n2c(=O)[nH]c3c(=O)oc4ccc(-c5cccnc5)cc4c32)cc1`, for which the results for the half-inhibitory concentration (IC50) in test [1] and in test [3] were 25.6 µM and 38.2 µM, respectively.
The like results for `O=c1oc2ccc(-c3ccccc3)cc2c2c1[nH]c(=O)n2-c1ccccc1` were, in that order, over 40 µM and over 40 µM.
The corresponding values for `O=c1oc2ccc(-c3cccnc3)cc2c2c1[nH]c(=O)n2-c1ccccc1` are over 40 µM and over 40 µM.
Regarding `Cc1ccccc1-n1c(=O)[nH]c2c(=O)oc3ccc(-c4cnc5ccccc5c4)cc3c21`, the IC50 in test [1], in test [2] and in test [3] was over 40 µM each time.
